Activity calls are given as the source filed them. The rule behind the calls is not given here.
Key:
Mus musculus [1] = assay: Reduction in tolerance acquisition in ICR-CD1 mouse assessed as compound antinociception effect at 125 to 2500 pmol, icv administered on day 1 and repeated on day 2 measured on day 1 by radiant heat tail flick test; format: functional; parameters: scale not given: the % may be the effect or the level left
Outline: (§1)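 Tolerance test in male ICR-CD1 mice given i.c.v. The highest dose of the day-1 dose-response curve is given on day 1 and repeated 24 h later in the same mice. Radiant-heat tail-flick %MPE is recorded each day, and mice with no significant day-to-day difference are classed as not tolerant.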

Mus musculus [2] = assay: Antinociceptive activity against icv dosed ICR-CD1 mouse by radiant heat tail flick test; format: functional
Outline: (§2)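 Male ICR-CD1 mice (17–25 g), single i.c.v. or i.t. injection; tail-flick latency to radiant heat. Antinociception as %MPE = (Test − Control)/(10 − Control) × 100. Dose-response curves from at least three groups of 8–10 mice, each mouse used once; ED50 with 95% C.I. in pmol/mouse.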

Mus musculus [3] = assay: Reduction in tolerance acquisition in ICR-CD1 mouse assessed as compound antinociception effect at 125 to 2500 pmol intrathecally administered on day 1 and repeated on day 2 measured on day 1 by radiant heat tail flick test; format: functional; parameters: scale not given: the % may be the effect or the level left
Mus musculus [4] = assay: Antinociceptive activity against intrathecally dosed ICR-CD1 mouse by radiant heat tail flick test; format: functional; outline: as §2
Mus musculus [5] = assay: Reduction in tolerance acquisition in ICR-CD1 mouse assessed as compound antinociception effect at 125 to 2500 pmol intrathecally administered on day 1 and repeated on day 2 measured on day 2 by radiant heat tail flick test; format: functional; parameters: scale not given: the % may be the effect or the level left
[6] = target: Cannabinoid receptor 1/Mu-type opioid receptor (Homo sapiens) (UniProt P21554+P35372); assay: Induction of human MOPR/CB1receptor internalization transiently expressed in HEK293 cells at 1 uM after 30 mins by immunofluorescence assay; format: cell-based
Outline: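 HEK-293 cells were transiently transfected with human MOP and CB1 cDNA (16 μg per 2 million cells) and seeded into chamber slides 24 h later. After a further 24 h, cells were exposed to ligand (1 μM) for 30 min. They were then fixed in 4% paraformaldehyde and incubated overnight at 4°C with MOP- and CB1-selective primary antibodies. Fluorescent secondaries (red MOP, green CB1) were applied, and receptor location was imaged by confocal microscopy.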

Mus musculus [7] = assay: Reduction in tolerance acquisition in ICR-CD1 mouse assessed as compound antinociception effect at 125 to 2500 pmol, icv administered on day 1 and repeated on day 2 measured on day 2 by radiant heat tail flick test; format: functional; parameters: scale not given: the % may be the effect or the level left; outline: as §1
Mus musculus [8] = assay: Ratio of ED50 for antinociception activity in icv dosed ICR-CD1 mouse to ED50 for antinociception activity in intrathecally dosed ICR-CD1 mouse by radiant heat tail flick test; format: functional
Outline: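 ED50 values (pmol/mouse) come from radiant-heat tail-flick dose-response curves in male ICR-CD1 mice after i.c.v. or i.t. injection, with %MPE read-out and at least three groups of 8–10 mice per curve. The ratio is i.c.v. ED50 divided by i.t. ED50.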

Mus musculus [9] = assay: Antinociceptive activity in ICR-CD1 mouse at 2500 pmol administered intrathecally by radiant heat tail flick test; format: functional
Mus musculus [10] = assay: Antinociceptive activity in ICR-CD1 mouse at 2500 pmol, icv by radiant heat tail flick test; format: functional
Mus musculus [11] = assay: Reduction in tolerance acquisition in ICR-CD1 mouse assessed as compound antinociception effect at 125 to 2500 pmol, icv administered on day 1 and repeated after 48 hrs measured on day 3 by radiant heat tail flick test; format: functional; parameters: scale not given: the % may be the effect or the level left
Mus musculus [12] = assay: Reduction in tolerance acquisition in ICR-CD1 mouse assessed as compound antinociception effect at 125 to 2500 pmol, icv administered on day 1 measured after 24 hrs by radiant heat tail flick test; format: functional; parameters: scale not given: the % may be the effect or the level left
Mus musculus [13] = assay: Antinociceptive activity in ICR-CD1 mouse at 250 pmol administered intrathecally by radiant heat tail flick test; format: functional
Mus musculus [14] = assay: Antinociceptive activity in ICR-CD1 mouse at 250 pmol, icv by radiant heat tail flick test; format: functional

Structure (SMILES): CNC(=O)COCC(=O)NCCCCCNC(=O)COCC(=O)N[C@H]1CC[C@@]2(O)[C@H]3Cc4ccc(O)c5c4[C@@]2(CCN3C)[C@H]1O5
- Activity (Mus musculus [1]): 82.15%
- ED50 (Mus musculus [2]): 108 pmol
- Activity (Mus musculus [3]): 75.98%
- ED50 (Mus musculus [4]): 106 pmol
- Activity (Mus musculus [5]): 39.54%
- Activity [6]: Active
- Activity (Mus musculus [7]): 24.14%
- Ratio ED50 (Mus musculus [8]): 1.01

Structure (SMILES): Cc1c(C(=O)NC2CCN(C(=O)COCC(=O)NCCNC(=O)COCC(=O)N[C@H]3CC[C@@]4(O)[C@H]5Cc6ccc(O)c7c6[C@@]4(CCN5C)[C@H]3O7)CC2)nn(-c2ccc(Cl)cc2Cl)c1-c1ccc(Cl)cc1
- Activity (Mus musculus [1]): 83.47%
- ED50 (Mus musculus [2]): 55 pmol
- Activity (Mus musculus [3]): 98.33%
- ED50 (Mus musculus [4]): 42 pmol
- Activity (Mus musculus [5]): 72.5%
- Activity [6]: Active
- Activity (Mus musculus [7]): 66.99%
- Ratio ED50 (Mus musculus [8]): 1.31

Structure (SMILES): Cc1c(C(=O)NC2CCN(C(=O)COCC(=O)NCCCCCCNC(=O)COCC(=O)N[C@H]3CC[C@@]4(O)[C@H]5Cc6ccc(O)c7c6[C@@]4(CCN5C)[C@H]3O7)CC2)nn(-c2ccc(Cl)cc2Cl)c1-c1ccc(Cl)cc1
- Activity (Mus musculus [1]): 95.43%
- ED50 (Mus musculus [2]): 189 pmol
- Activity (Mus musculus [3]): 78.51%
- ED50 (Mus musculus [4]): 19 pmol
- Activity (Mus musculus [5]): 79.58%
- Activity [6]: Active
- Activity (Mus musculus [7]): 86.33%
- Ratio ED50 (Mus musculus [8]): 9.86

Structure (SMILES): Cc1c(C(=O)NN2CCCCC2)nn(-c2ccc(Cl)cc2Cl)c1-c1ccc(Cl)cc1
- Activity (Mus musculus [9]): inactive
- Activity (Mus musculus [10]): inactive

Structure (SMILES): Cc1c(C(=O)NC2CCN(C(=O)COCC(=O)NCCCCCCCNC(=O)COCC(=O)N[C@H]3CC[C@@]4(O)[C@H]5Cc6ccc(O)c7c6[C@@]4(CCN5C)[C@H]3O7)CC2)nn(-c2ccc(Cl)cc2Cl)c1-c1ccc(Cl)cc1
- Activity (Mus musculus [1]): 89.75%
- ED50 (Mus musculus [2]): 9 pmol
- Activity (Mus musculus [3]): 92.2%
- ED50 (Mus musculus [4]): 5 pmol
- Activity (Mus musculus [11]): 72.81%
- Activity (Mus musculus [5]): 87.91%
- Activity [6]: inactive
- Activity (Mus musculus [12]): 47%
- Ratio ED50 (Mus musculus [8]): 1.8

Structure (SMILES): Cc1c(C(=O)NC2CCN(C(=O)N[C@H]3CC[C@@]4(O)[C@H]5Cc6ccc(O)c7c6[C@@]4(CCN5C)[C@H]3O7)CC2)nn(-c2ccc(Cl)cc2Cl)c1-c1ccc(Cl)cc1
- Activity (Mus musculus [1]): 64.27%
- ED50 (Mus musculus [2]): 1219 pmol
- Activity (Mus musculus [3]): 73.55%
- ED50 (Mus musculus [4]): 559 pmol
- Activity (Mus musculus [5]): 66.01%
- Activity (Mus musculus [7]): 33.85%
- Ratio ED50 (Mus musculus [8]): 2.18

Structure (SMILES): CNC(=O)COCC(=O)NCCCCNC(=O)COCC(=O)N1CCC(NC(=O)c2nn(-c3ccc(Cl)cc3Cl)c(-c3ccc(Cl)cc3)c2C)CC1
- Activity (Mus musculus [9]): 20%
- Activity (Mus musculus [13]): 20%
- Activity (Mus musculus [10]): 20%
- Activity [6]: inactive
- Activity (Mus musculus [14]): 20%

Structure (SMILES): Cc1c(C(=O)NC2CCN(C(=O)COCC(=O)N[C@H]3CC[C@@]4(O)[C@H]5Cc6ccc(O)c7c6[C@@]4(CCN5C)[C@H]3O7)CC2)nn(-c2ccc(Cl)cc2Cl)c1-c1ccc(Cl)cc1
- Activity (Mus musculus [1]): 77.72%
- ED50 (Mus musculus [2]): 523 pmol
- Activity (Mus musculus [3]): 81.72%
- ED50 (Mus musculus [4]): 27 pmol
- Activity (Mus musculus [5]): 73.41%
- Activity [6]: Active
- Activity (Mus musculus [7]): 63.7%
- Ratio ED50 (Mus musculus [8]): 19.48

Source: ChEMBL document CHEMBL2401645, “Bivalent ligands that target μ opioid (MOP) and cannabinoid1 (CB1) receptors are potent analgesics devoid of tolerance” (2013)
